Consider 15 compounds from ChEMBL document CHEMBL1123028, “Synthesis and biological effects of novel thiocolchicines. 3. Evaluation of N-acyldeacetylthiocolchicines, N-(alkoxycarbonyl) deacetylthiocolchicines, and O-ethyldemethylthiocolchicines. New synthesis of thiodemecolcine and antileukemic effects of 2-demethyl- and 3-demethylthiocolchicine” (J Med Chem, 1985).

Series [1] is filed under the species Mus musculus. The experiment in a line: MED(minimum effective dose) against P388 lymphocytic leukemia in mice; this dose produced T/C greater than the threshold value of 125. The arrangement: unit: mg/kg. It counts as functional. The essentials:
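P388 leukemia implanted ip in mice, treated on a QD1 × 9 schedule under NCI Developmental Therapeutics Program protocols. Minimum effective dose (mg/kg) taken as the lowest dose giving T/C, as survival of treated versus control animals × 100, above the threshold of 125.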

Series [2] is filed under the species Mus musculus. The experiment in a line: Compound was evaluated for the antitumor activity against P388 lymphocytic leukemia in mice; T/C = (days test animal live/days control animals live x100). In kind it is functional. The method in brief: (§1)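 P388 lymphocytic leukemia implanted ip in mice, run to NCI Developmental Therapeutics Program protocols. Treatment given on a QD1 × 9 schedule. T/C = median survival time of treated animals / median survival time of untreated controls × 100. Value reported at the dose level giving the highest T/C. Activity requires duplicate tests with T/C ≥ 120%; a reproducible T/C ≥ 175% counts as significant.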

A short description of series [3]: (§2) Lethal dose after the intraperitoneal injection in a group of 10 mice. It counts as toxicity, organism-based. The note with it: mouse, in vivo, ip. The method in brief:
(§3)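 NIH general purpose mice (ca. 20 g) were given a single ip injection in an Emulphor EL-620 mixture. Groups of 10 were used at each of usually at least five dose levels. One set of 10 mice received the emulphor mixture alone as a control for each compound. Survivors were counted 7 days after injection, and LD50 (mg/kg) with 95% confidence interval was derived by probit analysis.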

Series [4] is filed under the species Mus musculus. The experiment in a line: Antitumor activity against P388 lymphocytic leukemia in mice. It counts as functional. The method in brief: as §1
Series [5] has as its system Mus musculus. The description is as §2. It counts as toxicity, organism-based. The note with it: in vivo, ip. The essentials: as §3
The species named for series [6] is Mus musculus. Briefly: Compound was evaluated for the antitumor activity against P388 lymphocytic leukemia in mice. In kind it is functional. The essentials: as §1
Series [7] is filed under the species Mus musculus. The experiment in a line: Compound was evaluated for the antitumor activity against P388 lymphocytic leukemia in mice; T/C = days test animal live/days control animals live x100. In kind it is functional. The method in brief:
as §1

The species named for series [8] is Mus musculus. The experiment in a line: Compound was evaluated for the antitumor activity against P388 lymphocytic leukemia in mice;T/C=days test animal live/days control animals live x100). It counts as functional. The essentials:
as §1

Bounds are passed on as bounds.

A word on the LD50: it is the dose expected to kill half of the subjects tested.

Turning to `CCCCOC(=O)N[C@H]1CCc2cc(OC)c(OC)c(OC)c2-c2ccc(SC)c(=O)cc21`, the MED in the series listed under Mus musculus [1] was under 3. Further, the T/C in the series filed under Mus musculus [2] turned out to be 142. Besides, the LD50 in series [3] is 81 mg/kg. This compound returned a Dose in the series listed under Mus musculus [4] of 3 mg/kg.

In turn, `CN[C@H]1CCc2cc(OC)c(OC)c(OC)c2-c2ccc(SC)c(=O)cc21` yielded an MED in the series filed under Mus musculus [1] of 50. The T/C in the series listed under Mus musculus [2] is reported as 131. For the same compound, in the series with Mus musculus [5], the Binding is over 100 mg/kg. The compound further showed a Dose in the series listed under Mus musculus [4] of 100 mg/kg.

Compound `COc1cc2c(c(OC)c1OC)-c1ccc(SC)c(=O)cc1[C@@H](NC(=O)Oc1ccccc1)CC2` had an MED in the series filed under Mus musculus [1] of 2.5. Moreover, the T/C in the series filed under Mus musculus [6] is listed as 164. The compound further displayed an LD50 in series [3] of over 50 mg/kg. This compound had a Dose in the series listed under Mus musculus [4] of 5 mg/kg.

Compound `CCOC(=O)N[C@H]1CCc2cc(OC)c(OC)c(OC)c2-c2ccc(SC)c(=O)cc21` gave an MED in the series filed under Mus musculus [1] of 0.38. The T/C in the series listed under Mus musculus [7] was 172. In the series filed under Mus musculus [4], the Dose came to 1.5 mg/kg.

In the series listed under Mus musculus [1], `C=COC(=O)N[C@H]1CCc2cc(OC)c(OC)c(OC)c2-c2ccc(SC)c(=O)cc21` had an MED of 1.5. In the series filed under Mus musculus [2], this compound had a T/C of 152. The compound also showed an LD50 in series [3] of 87.5 mg/kg. The compound also returned a Dose in the series listed under Mus musculus [4] of 3 mg/kg.

As to `COc1cc2c(c(OC)c1O)-c1ccc(SC)c(=O)cc1[C@@H](NC(C)=O)CC2`, in the series filed under Mus musculus [1], the MED is on record as 2.5. In the series listed under Mus musculus [6], the T/C came to 148. In addition, the LD50 in series [3] was 68.1 mg/kg. Also, the Dose in the series listed under Mus musculus [4] turned out to be 10 mg/kg.

`CCOCC(=O)N[C@H]1CCc2cc(OC)c(OC)c(OC)c2-c2ccc(SC)c(=O)cc21` gave an MED in the series filed under Mus musculus [1] of 0.38. In the series filed under Mus musculus [8], this compound yielded a T/C of 229. Besides, the LD50 in series [3] worked out at 5.1 mg/kg. Also, the Dose in the series filed under Mus musculus [4] came out at 1.5 mg/kg.

In the series listed under Mus musculus [1], `COc1c(O)cc2c(c1OC)-c1ccc(SC)c(=O)cc1[C@@H](NC(C)=O)CC2` gave an MED of 1.25. For the same compound, the T/C in the series filed under Mus musculus [6] is given as 194. In the series listed under Mus musculus [4], the Dose was found to be 5 mg/kg.

As for `COc1cc2c(c(OC)c1OC)-c1ccc(SC)c(=O)cc1[C@@H](N(C)C(=O)C(F)(F)F)CC2`, the MED in the series listed under Mus musculus [1] amounted to 5. Also, the T/C in the series listed under Mus musculus [2] is given as 145. This compound also gave an LD50 in series [3] of 18.6 mg/kg. The compound further returned a Dose in the series listed under Mus musculus [4] of 10 mg/kg.

`COc1cc2c(c(OC)c1OC)-c1ccc(SC)c(=O)cc1[C@@H](NC=O)CC2` returned an MED in the series filed under Mus musculus [1] of under 0.75. For the same compound, the T/C in the series listed under Mus musculus [6] amounted to 171. This compound also gave a median lethal dose (LD50) in series [3] of 58.2 mg/kg. In the series listed under Mus musculus [4], this compound gave a Dose of 0.75 mg/kg.

`COc1cc2c(c(OC)c1OC)-c1ccc(SC)c(=O)cc1[C@@H](NC(=O)c1ccccc1)CC2`: in the series filed under Mus musculus [1], the MED is listed as under 2.5. For the same compound, the T/C in the series filed under Mus musculus [2] is reported as 155. For the same compound, in series [3], the LD50 was 40 mg/kg. Moreover, the Dose in the series filed under Mus musculus [4] turned out to be 2.5 mg/kg.

`COc1cc2c(c(OC)c1OC)-c1ccc(SC)c(=O)cc1[C@@H](NC(=O)C(F)(F)F)CC2` gave an MED in the series filed under Mus musculus [1] of 0.32. Further, the T/C in the series listed under Mus musculus [6] is reported as 148. This compound also showed an LD50 in series [3] of 0.9 mg/kg. This compound gave a Dose in the series filed under Mus musculus [4] of 0.62 mg/kg.

As to `CCCC(=O)N[C@H]1CCc2cc(OC)c(OC)c(OC)c2-c2ccc(SC)c(=O)cc21`, the MED in the series listed under Mus musculus [1] is on record as 0.19. This compound showed a T/C in the series listed under Mus musculus [6] of 231. The compound also came in with a Dose in the series listed under Mus musculus [4] of 1.5 mg/kg.

In the case of `COc1cc2c(c(OC)c1OC)-c1ccc(OC)c(=O)cc1[C@@H](NC(C)=O)CC2` [COLCHICINE], in the series listed under Mus musculus [1], the MED is given as 0.06. In addition, the T/C in the series filed under Mus musculus [6] was found to be 245. The compound also displayed a Dose in the series filed under Mus musculus [4] of 0.5 mg/kg.

For the compound `COc1cc2c(c(OC)c1OC)-c1ccc(SC)c(=O)cc1[C@@H](NC(C)=O)CC2` [THIOCOLCHICINE], in the series listed under Mus musculus [1], the MED was found to be 0.05. The same compound yielded a T/C in the series listed under Mus musculus [6] of 193. The compound also had a Dose in the series listed under Mus musculus [4] of 0.18 mg/kg.
